# Activity calls are given as the source filed them. The rule behind the calls is not given here.
# Columns and labels:
# [1] = target: Fatty acid synthase (Mus musculus) (UniProt P19096); assay: Inhibition of mouse FAS at 80 uM preincubated for 30 mins in presence of acetyl coenzyme A and NADPH followed by malonyl coenzyme A addition and measured after 3 mins by spectrophotometric analysis
# Fatty acid synthase = Fatty acid synthase (Mus musculus, UniProt P19096); assay: Inhibition of mouse FAS preincubated for 30 mins in presence of acetyl coenzyme A and NADPH followed by malonyl coenzyme A addition and measured after 3 mins by spectrophotometric analysis
# Method in brief: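 Crude mouse-liver FAS (196.2 U/mg) preincubated with compound, NADPH and acetyl-CoA in K2HPO4 buffer pH 7.0 at 37 °C for 30 min. Malonyl-CoA then added, and NADPH oxidation followed at 340 nm for 3 min at 37 °C. Inhibition computed against a compound-free control. IC50 from at least five concentrations, each in triplicate; mean ± SE of three experiments.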
# HepG2 = conditions: Homo sapiens, at 10 µM
# Chain of Fatty acid synthase (P19096 whole entry): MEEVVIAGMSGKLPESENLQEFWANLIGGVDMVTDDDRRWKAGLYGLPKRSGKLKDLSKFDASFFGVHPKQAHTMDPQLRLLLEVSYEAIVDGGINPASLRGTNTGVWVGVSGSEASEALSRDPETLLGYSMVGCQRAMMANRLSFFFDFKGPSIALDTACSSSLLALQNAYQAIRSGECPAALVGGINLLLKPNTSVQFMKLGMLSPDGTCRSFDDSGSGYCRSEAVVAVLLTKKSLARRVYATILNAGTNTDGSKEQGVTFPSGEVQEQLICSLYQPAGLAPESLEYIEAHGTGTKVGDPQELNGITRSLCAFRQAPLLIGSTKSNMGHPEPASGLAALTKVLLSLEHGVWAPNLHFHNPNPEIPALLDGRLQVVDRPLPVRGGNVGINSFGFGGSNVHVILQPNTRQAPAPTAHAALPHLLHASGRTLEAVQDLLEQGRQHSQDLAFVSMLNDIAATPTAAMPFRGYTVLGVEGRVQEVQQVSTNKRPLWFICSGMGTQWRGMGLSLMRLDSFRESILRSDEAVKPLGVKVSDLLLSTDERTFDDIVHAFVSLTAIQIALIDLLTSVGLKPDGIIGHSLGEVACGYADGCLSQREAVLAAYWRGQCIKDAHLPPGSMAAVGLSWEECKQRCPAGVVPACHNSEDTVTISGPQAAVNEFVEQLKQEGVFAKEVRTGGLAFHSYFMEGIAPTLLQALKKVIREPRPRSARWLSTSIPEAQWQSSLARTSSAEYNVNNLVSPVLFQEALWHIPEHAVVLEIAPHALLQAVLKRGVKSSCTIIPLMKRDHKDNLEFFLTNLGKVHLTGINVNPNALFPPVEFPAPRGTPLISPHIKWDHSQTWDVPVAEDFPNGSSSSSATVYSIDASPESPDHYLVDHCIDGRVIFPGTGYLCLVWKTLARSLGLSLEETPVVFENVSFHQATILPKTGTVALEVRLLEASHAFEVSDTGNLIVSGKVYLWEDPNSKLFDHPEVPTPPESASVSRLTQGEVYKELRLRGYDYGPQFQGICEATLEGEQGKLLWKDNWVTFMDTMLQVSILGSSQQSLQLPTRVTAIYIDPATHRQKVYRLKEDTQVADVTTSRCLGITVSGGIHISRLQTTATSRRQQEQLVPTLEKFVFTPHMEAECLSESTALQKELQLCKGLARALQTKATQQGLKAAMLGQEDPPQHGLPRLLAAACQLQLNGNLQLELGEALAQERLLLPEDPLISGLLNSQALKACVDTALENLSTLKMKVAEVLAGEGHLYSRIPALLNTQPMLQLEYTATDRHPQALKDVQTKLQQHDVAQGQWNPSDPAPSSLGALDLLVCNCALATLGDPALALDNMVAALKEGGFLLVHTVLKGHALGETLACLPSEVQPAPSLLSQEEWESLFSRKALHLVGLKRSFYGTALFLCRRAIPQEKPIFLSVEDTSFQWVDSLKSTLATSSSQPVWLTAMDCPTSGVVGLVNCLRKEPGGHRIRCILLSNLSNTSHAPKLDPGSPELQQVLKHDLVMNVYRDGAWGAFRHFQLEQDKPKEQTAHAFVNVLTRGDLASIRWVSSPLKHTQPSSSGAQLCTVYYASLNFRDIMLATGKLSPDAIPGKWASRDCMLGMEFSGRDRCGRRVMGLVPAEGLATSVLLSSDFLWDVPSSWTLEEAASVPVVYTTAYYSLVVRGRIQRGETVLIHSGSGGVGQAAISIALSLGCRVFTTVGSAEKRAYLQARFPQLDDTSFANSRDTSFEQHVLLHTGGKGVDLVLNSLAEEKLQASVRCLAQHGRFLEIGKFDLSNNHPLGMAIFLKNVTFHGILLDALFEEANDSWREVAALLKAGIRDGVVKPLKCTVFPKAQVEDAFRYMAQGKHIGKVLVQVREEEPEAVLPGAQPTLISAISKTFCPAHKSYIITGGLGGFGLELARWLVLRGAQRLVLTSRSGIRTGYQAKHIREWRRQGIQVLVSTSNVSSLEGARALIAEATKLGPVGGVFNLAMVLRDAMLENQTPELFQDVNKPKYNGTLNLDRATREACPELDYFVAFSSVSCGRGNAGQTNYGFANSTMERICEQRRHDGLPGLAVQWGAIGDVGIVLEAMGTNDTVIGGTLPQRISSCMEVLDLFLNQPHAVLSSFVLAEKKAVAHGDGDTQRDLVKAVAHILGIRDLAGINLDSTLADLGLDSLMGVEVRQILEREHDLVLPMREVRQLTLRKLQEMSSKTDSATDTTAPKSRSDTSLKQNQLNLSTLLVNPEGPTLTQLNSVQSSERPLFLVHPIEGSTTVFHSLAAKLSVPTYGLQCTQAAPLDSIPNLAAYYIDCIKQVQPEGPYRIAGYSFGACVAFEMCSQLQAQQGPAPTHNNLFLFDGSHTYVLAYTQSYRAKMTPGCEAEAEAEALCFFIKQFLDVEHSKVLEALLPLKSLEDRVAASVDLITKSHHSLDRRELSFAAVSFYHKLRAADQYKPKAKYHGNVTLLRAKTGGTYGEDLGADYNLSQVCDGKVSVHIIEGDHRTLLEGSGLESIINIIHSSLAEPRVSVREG
# Chain of Fatty acid synthase (Mus musculus) (P19096 whole entry): as above
inhibition [1],IC50 (Fatty acid synthase) [µM],Compound,inhibition (HepG2)
,13.9,C=C1C(=O)OC(CCCCCCCC)C1C(=O)O (configuration not stated),Active
,19.6,CCCCCCCCCCCCCCCC(=O)O[C@H]1C(=O)OCC1(C)C,Active
,28.2,CC(C)Cc1ccc(C(C)C(=O)O[C@H]2C(=O)OCC2(C)C)cc1 (some centres not stated),
,20.8,CCCCCCCC(=O)O[C@H]1C(=O)OCC1(C)C,Active
,15.2,CCCCCCCCCCCC(=O)O[C@H]1C(=O)OCC1(C)C,Active
,23,CC1(C)COC(=O)[C@@H]1OC(=O)c1ccccc1,inactive
inactive,,CCOc1ccc(C(=O)O[C@H]2C(=O)OCC2(C)C)cc1,
,19.2,CC1(C)COC(=O)[C@@H]1OC(=O)c1ccc(Cl)cc1,Active
inactive,,CCCCCCCCCCCCCCCCCC(=O)O[C@H]1C(=O)OCC1(C)C,
,23.3,CCCCCC(=O)O[C@H]1C(=O)OCC1(C)C,Active
inactive,,CC1(C)COC(=O)[C@@H]1OC(=O)c1ccc(F)cc1,
,27.7,CCCCc1ccc(C(=O)O[C@H]2C(=O)OCC2(C)C)cc1,

# Further lines, the compound ahead of its results:
Compound,inhibition [1],IC50 (Fatty acid synthase) [µM],inhibition (HepG2)
CC1(C)COC(=O)[C@@H]1OC(=O)c1ccc(Br)cc1,inactive,,
CC1(C)COC(=O)[C@@H]1O,inactive,,
Cc1ccc(C(=O)O[C@H]2C(=O)OCC2(C)C)cc1,,17.2,inactive
COc1ccc(C(=O)O[C@H]2C(=O)OCC2(C)C)cc1,,13.7,Active
CC1(C)COC(=O)[C@@H]1OC(=O)c1ccc(C#N)cc1,,21.5,Active
CCCC(=O)O[C@H]1C(=O)OCC1(C)C,,28.2,
CC1(C)COC(=O)[C@@H]1OC(=O)c1ccc(I)cc1,inactive,,
CC(=O)O[C@H]1C(=O)OCC1(C)C,,33.2,
CC(=O)Oc1cc(C(=O)O[C@H]2C(=O)OCC2(C)C)cc(OC(C)=O)c1OC(C)=O,,13.9,Active
